Where two headings read alike, the source gives them in different places.
How the values were obtained:
[1] = tested on: IIIB strain of HIV-1 in CEM-SS cells; assay: Combination drug interaction evaluation; format: cell-based
Method in brief: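 CEM-SS cells infected with HIV-1 IIIB; inhibition of cytopathic effect measured for the test compound in two-drug combinations with known anti-HIV agents. Efficacy and toxicity analysed by Prichard–Shipman MacSynergy II. Expected additive inhibition computed from each agent's single-agent dose–response; inhibition above expected at each concentration calculated at 95%, 99% and 99.9% confidence. −99 to −51 μM2% scored antagonistic; <−100 highly antagonistic.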

in vitro = conditions: human, CC50 (cytotoxic concentration), fresh human PBMCs
MT-4 cells = assay: Toxicity to MT-4 cells; format: cell-based; conditions: all assays
[2] = tested on: HIV attachment to HeLa-CD4-LTR-β-gal cells; assay: Attachment inhibition assay; format: cell-based, HIV-1; conditions: Human immunodeficiency virus 1, read-out: Attachment inhibition EC50 ± SD
HIV-1IIIB [3] = assay: Drug-resistant virus selection by serial dose escalation; format: cell-based; conditions: fourteen passages, CEM-SS cells
[4] = tested on: drug resistant clinical HIV isolates; assay: Antiviral activity against drug-resistant HIV-1 in PBMCs; format: cell-based; conditions: Human immunodeficiency virus 1, PBMC
cytochrome P450 enzymes = assay: Inhibition of cytochrome P450 enzymes; format: in vitro ADME
Pharmacokinetics in rats = format: in vivo; conditions: male, Sprague-Dawley, rat, plasma
Method in brief: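 Male Sprague-Dawley rats, n = 3 per route. Prodrug given as IV bolus (50 mg/kg, 12.5 mg/mL in 5% DMSO/50% PEG300 in saline) or PO (1000 mg/kg, […] in 2% CMC suspension). Blood sampled over 24 h into sodium fluoride plus citric acid, kept on wet ice <10 min, then centrifuged at 4 °C. Plasma stored at −80 °C; prodrug and active metabolite quantified by UPLC-MS/MS (prodrug LLOQ 0.10 ng/mL).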

hERG = hERG (Homo sapiens, UniProt Q12809); assay: Standard hERG test for cardiotoxicity
wild type HIV-1 RT = wild type HIV-1 RT (Human immunodeficiency virus type 1 group M subtype B, UniProt P04585); assay: Biochemical RT inhibition assay
HIV-1IIIB [5] = assay: Antiviral activity with added serum proteins in CEM-SS cells; format: cell-based
HIV-1 integrase = HIV-1 integrase (Human immunodeficiency virus type 1 group M subtype B, UniProt P04585); assay: HIV-1 integrase inhibition assay; format: biochemical
[6] = tested on: clinical HIV-1 subtype B virus 92US723; assay: Antiviral activity with added serum proteins in fresh human PBMCs; format: cell-based; conditions: 50% human serum, AAGP or HSA vs medium only
[7] = tested on: drug-resistant HIV-1 strains; assay: Antiviral activity against drug-resistant HIV-1 strains in MT-4; format: cell-based; conditions: MT-4
HIV strain 92US727 = assay: Cell-to-cell virus transmission assay in fresh human PBMCs; format: cell-based, HIV-1
Method in brief: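 HIV-infected fresh human PBMCs treated 3 days with six concentrations of test compound. Passaged every 3 days for three passages at fixed compound concentration; 80% of culture volume replaced with fresh compound-containing medium and uninfected cells. Cell-free supernatants collected on sub-culture days for RT activity and extracellular p24 antigen. TCID50 per passage by endpoint dilution.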

HIVIIIB = assay: Cell-to-cell virus transmission assay in CEM-SS cells; format: cell-based, HIV-1
[8] = tested on: HL2/3 cells expressing HIV-1 gp120 and gp41 fusing with HeLa-CD4-LTR-β-gal cells; assay: Fusion inhibition assay; format: cell-based; conditions: Human immunodeficiency virus 1, HL2/3, read-out: Fusion inhibition EC50 ± SD
Method in brief: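 HeLa-CD4-LTR-β-Gal cells incubated with test compound for 1 h at 37°C/5% CO2, then co-cultured 48 h with HL2/3 cells. Cells lysed and β-galactosidase expression measured by chemiluminescent Gal-Screen.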

HIV-1 protease = HIV-1 protease (Human immunodeficiency virus type 1 group M subtype B, UniProt P04585); assay: HIV-1 protease inhibition assay; format: biochemical

Chain of hERG (Q12809 whole entry): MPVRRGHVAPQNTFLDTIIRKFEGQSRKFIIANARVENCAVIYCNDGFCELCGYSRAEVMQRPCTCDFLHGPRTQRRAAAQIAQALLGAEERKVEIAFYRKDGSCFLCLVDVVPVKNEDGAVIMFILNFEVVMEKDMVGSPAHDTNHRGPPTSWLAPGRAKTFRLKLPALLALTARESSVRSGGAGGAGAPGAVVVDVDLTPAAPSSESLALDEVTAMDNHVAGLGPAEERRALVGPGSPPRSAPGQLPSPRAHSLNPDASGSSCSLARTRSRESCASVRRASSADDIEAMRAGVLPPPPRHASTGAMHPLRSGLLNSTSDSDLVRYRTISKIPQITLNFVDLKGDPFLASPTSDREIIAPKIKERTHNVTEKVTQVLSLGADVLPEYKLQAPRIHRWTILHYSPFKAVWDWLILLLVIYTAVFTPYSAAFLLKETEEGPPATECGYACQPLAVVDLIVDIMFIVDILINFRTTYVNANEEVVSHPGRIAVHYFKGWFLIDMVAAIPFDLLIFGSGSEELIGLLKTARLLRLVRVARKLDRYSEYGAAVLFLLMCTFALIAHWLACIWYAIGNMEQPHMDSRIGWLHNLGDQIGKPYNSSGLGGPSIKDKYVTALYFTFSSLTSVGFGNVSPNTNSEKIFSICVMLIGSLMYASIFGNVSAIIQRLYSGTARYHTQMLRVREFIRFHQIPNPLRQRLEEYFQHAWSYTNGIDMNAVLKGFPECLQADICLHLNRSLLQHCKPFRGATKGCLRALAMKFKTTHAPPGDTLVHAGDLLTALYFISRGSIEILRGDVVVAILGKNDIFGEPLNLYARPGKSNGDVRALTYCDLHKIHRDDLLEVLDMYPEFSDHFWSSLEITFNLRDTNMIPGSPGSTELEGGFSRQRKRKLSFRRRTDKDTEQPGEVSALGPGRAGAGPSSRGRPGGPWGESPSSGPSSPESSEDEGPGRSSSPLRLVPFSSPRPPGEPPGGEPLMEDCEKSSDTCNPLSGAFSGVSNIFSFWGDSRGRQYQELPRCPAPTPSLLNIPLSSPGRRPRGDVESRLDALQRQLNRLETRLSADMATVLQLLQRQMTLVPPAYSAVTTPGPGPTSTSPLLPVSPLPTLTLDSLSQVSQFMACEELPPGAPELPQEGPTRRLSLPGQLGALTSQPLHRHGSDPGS

## CCCC(=O)OCSc1ccccc1C(=O)NCCC(N)=O [NS1040, ((2-((3-amino-3-oxopropyl)carbamoyl)phenyl)thio)methyl butyrate]
[1]; in combination with amprenavir
  mean synergy volume: 111 ± 27.8 μM^2%
[1]; in combination with enfuviritide
  mean synergy volume: 115 ± 39.5 μM^2%
[1]; in combination with lamivudine
  mean synergy volume: 180 ± 128 μM^2%
[1]; in combination with lopinavir
  mean synergy volume: 212 ± 62.2 μM^2%
[1]; in combination with nelfinavir
  mean synergy volume: 282 ± 61.5 μM^2%
[1]; in combination with ritonavir
  mean synergy volume: 143 ± 33.5 μM^2%
[1]; in combination with stavudine
  mean synergy volume: 110 ± 68 μM^2%
In vitro
  CC50: > 216 µM
MT-4 cells
  non-toxic up to high test concentration: > 100 µM
[2]
  EC50: > 100 µM
HIV-1IIIB [3]
  selection of resistant virus: did not result in resistance
[4]; read-out: PBMC/HIV-1 EC50 ± SD, Multi-drug resistant AD. MDR
  EC50: 7.21 ± 4.38 µM
[4]; read-out: PBMC/HIV-1 EC50 ± SD, Multi-drug resistant MDR769
  EC50: 4.77 ± 0.95 µM
[4]; read-out: PBMC/HIV-1 EC50 ± SD, NNRTI-resistant A17R
  EC50: 10 ± 4.78 µM
[4]; read-out: PBMC/HIV-1 EC50 ± SD, NNRTI-resistant N119
  EC50: 5.9 ± 1.31 µM
[4]; read-out: PBMC/HIV-1 EC50 ± SD, PI-resistant 144-44
  EC50: 8.38 ± 5.4 µM
[4]; read-out: PBMC/HIV-1 EC50 ± SD, PI-resistant 1002-60
  EC50: 3.66 ± 0.28 µM
[4]; read-out: PBMC/HIV-1 EC50 ± SD, PI-resistant 1022-48
  EC50: 3.45 ± 2.26 µM
[4]; read-out: PBMC/HIV-1 EC50 ± SD, PI-resistant 1026-60
  EC50: 3.29 ± 0.57 µM
[4]; read-out: PBMC/HIV-1 EC50 ± SD, PI-resistant 1064-52
  EC50: 2.62 ± 1.87 µM
[4]; read-out: PBMC/HIV-1 EC50 ± SD, Wild Type 92US727
  EC50: 5.58 ± 0.12 µM
Cytochrome P450 enzymes
  inhibition of cytochrome P450 enzymes: neither NS1040 nor MDH-1-38 had significant inhibitory activity
Pharmacokinetics in rats; iv, 50 mg/kg
  concentration at 1 h: < 0.1 ng/mL
Pharmacokinetics in rats; po, 1000 mg/kg
  concentration at 0.75 h: < 0.1 ng/mL
hERG
  hERG test for cardiotoxicity: negative
Wild type HIV-1 RT
  EC50: > 100 µM
HIV-1IIIB [5]; in the presence of 50% human AB serum
  fold decrease in potency: ~4.5 fold
HIV-1IIIB [5]; in the presence of HSA (10 mg/mL)
  fold decrease in potency: did not exhibit a significant decrease in potency
HIV-1 integrase
  EC50: > 100 µM
[6]
  change in antiviral activity with serum protein additives: no significant change in antiviral activity
[7]; Human immunodeficiency virus 1, read-out: Mean EC50 ± SD, AZT- and NNRTI-resistant, RT 4xAZT/L100I
  EC50: 3.54 ± 2.02 µM
[7]; Human immunodeficiency virus 1, read-out: Mean EC50 ± SD, AZT- and NNRTI-resistant, RT 4xAZT/Y181C
  EC50: 5.24 ± 0.18 µM
[7]; Human immunodeficiency virus 1, read-out: Mean EC50 ± SD, AZT-resistant, RT 4xAZT (D67N/K70R/T215Y/K219Q)
  EC50: 4.24 ± 0.91 µM
[7]; Human immunodeficiency virus 1, read-out: Mean EC50 ± SD, Atazanavir-resistant, PR I50L
  EC50: 1.27 ± 0.19 µM
[7]; Human immunodeficiency virus 1, read-out: Mean EC50 ± SD, Didanosine-resistant, RT L74V
  EC50: 4.59 ± 0.61 µM
[7]; Human immunodeficiency virus 1, read-out: Mean EC50 ± SD, Enfuviritide-resistant, Env V38A/N126K
  EC50: 5.48 ± 0.01 µM
[7]; Human immunodeficiency virus 1, read-out: Mean EC50 ± SD, Indinavir-, Ritonavir-resistant, PR I84V
  EC50: 3.33 ± 0.44 µM
[7]; Human immunodeficiency virus 1, read-out: Mean EC50 ± SD, Indinavir-, Ritonavir-resistant, PR V82A
  EC50: 6.73 ± 1.06 µM
[7]; Human immunodeficiency virus 1, read-out: Mean EC50 ± SD, Indinavir-, Ritonavir-resistant, PR V82F/I84V
  EC50: 3.52 ± 1.7 µM
[7]; Human immunodeficiency virus 1, read-out: Mean EC50 ± SD, Lamivudine-resistant, RT M184V
  EC50: 3.5 ± 1.1 µM
[7]; Human immunodeficiency virus 1, read-out: Mean EC50 ± SD, NNRTI-resistant, RT K103N/Y181C
  EC50: 5.19 ± 0.06 µM
[7]; Human immunodeficiency virus 1, read-out: Mean EC50 ± SD, NNRTI-resistant, RT K103N
  EC50: 5.02 ± 0.14 µM
[7]; Human immunodeficiency virus 1, read-out: Mean EC50 ± SD, NNRTI-resistant, RT L100I
  EC50: 1.61 ± 0.41 µM
[7]; Human immunodeficiency virus 1, read-out: Mean EC50 ± SD, NNRTI-resistant, RT V106A
  EC50: 4.07 ± 0.78 µM
[7]; Human immunodeficiency virus 1, read-out: Mean EC50 ± SD, NNRTI-resistant, RT V108I
  EC50: 4.7 ± 0.17 µM
[7]; Human immunodeficiency virus 1, read-out: Mean EC50 ± SD, NNRTI-resistant, RT V179D
  EC50: 5.01 ± 0.31 µM
[7]; Human immunodeficiency virus 1, read-out: Mean EC50 ± SD, NNRTI-resistant, RT Y181C
  EC50: 4.52 ± 1.07 µM
[7]; Human immunodeficiency virus 1, read-out: Mean EC50 ± SD, NNRTI-resistant, RT Y188C
  EC50: 4.72 ± 0.55 µM
[7]; Human immunodeficiency virus 1, read-out: Mean EC50 ± SD, Raltegravir-resistant, IN Q148H/G140S
  EC50: 4.16 ± 0.26 µM
[7]; Human immunodeficiency virus 1, read-out: Mean EC50 ± SD, Saquinavir-resistant, PR G48V/L90M
  EC50: 1.1 ± 0.32 µM
[7]; Human immunodeficiency virus 1, read-out: Mean EC50 ± SD, Tenofovir-resistant, RT K65R
  EC50: 5.21 ± 0.08 µM
HIV strain 92US727; Passage 1, 5 μM
  RT: 222 cpm
  TCID50/mL: 4.18 × 10^2 TCID50/mL
  p24: 766 pg/mL
HIV strain 92US727; Passage 2, 5 μM
  RT: 595 cpm
  TCID50/mL: 6.86 × 10^3 TCID50/mL
  p24: 1731 pg/mL
HIV strain 92US727; Passage 3, 5 μM
  RT: 9728 cpm
  TCID50/mL: 6.52 × 10^4 TCID50/mL
  p24: 61,967 pg/mL
HIVIIIB
  fold less effective than MDH-1-38 at reducing cell to cell HIV transmission: approximately 3 fold
HIVIIIB; Passage 1, 2 μM
  RT: 27 cpm
  TCID50/mL: 0 TCID50/mL
  p24: 725 pg/mL
HIVIIIB; Passage 2, 2 μM
  RT: 1063 cpm
  p24: 85,803 pg/mL
HIVIIIB; Passage 3, 2 μM
  RT: 7036 cpm
  TCID50/mL: 1.31 × 10^4 TCID50/mL
  p24: 1,570,937 pg/mL
[8]
  EC50: > 100 µM
HIV-1 protease
  EC50: > 100 µM
